Our source for the Radioactivity and pKa values is ChEMBL document CHEMBL1121974, “Structure-activity relationships of some technetium-99m labeled [(thioethyl)amino] carboxylates” (J Med Chem, 1982).

The test system of data set [1] is Mus musculus. Description: Percent injected radioactivity was determined in kidney after intravenous administration into the tail vein of male swiss albino mice after 60 min. In kind it is ADME, organism-based. As to conditions: in vivo, 1 h. In outline: (§1)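 Mice weighing 20–25 g received 0.2 mL (2 μCi) and were held in metabolic cages. At 60 min they were killed with ether, with the penis ligated. Organs were γ-counted, tail counts were subtracted from the dose, and values are the mean of five ±SD.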

Data set [2] concerns Mus musculus. The data set is described as follows: Percent injected radioactivity was determined in liver and gallbladder after intravenous administration into the tail vein of male swiss albino mice after 60 min. In kind it is ADME, organism-based. Set-up: concentration or dose not given beside the values. Conditions: in vivo, 1 h. The procedure, abridged: as §1
Data set [3] is described as follows: Acidity constant pK1 was measured. In kind it is ADME. As to conditions: read-out: pK1. In outline:
(§2)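 Acid-base titration of the free ligands over a pH range, followed by the chemical shifts of nonlabile protons. Macroscopic constants were assigned to the COOH, SH and NH⁺ dissociation steps; microscopic constants were not obtained.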

In data set [4] the test system is Mus musculus. Description: Percent injected radioactivity was determined in urine after intravenous administration into the tail vein of male swiss albino mice after 60 min. On the set-up: concentration or dose not given beside the values. As to conditions: in vivo, 1 h. In kind it is ADME, organism-based. The procedure, abridged:
as §1

Data set [5] relates to Mus musculus. The data set is described as follows: Percent injected radioactivity was determined in muscle after intravenous administration into the tail vein of male swiss albino mice after 60 min. In kind it is ADME, organism-based, Muscle tissue. On the set-up: concentration or dose not given beside the values. As to conditions: in vivo, 1 h. The procedure, abridged: as §1

The test system of data set [6] is Mus musculus. Description: Percent injected radioactivity was determined in blood after intravenous administration into the tail vein of male swiss albino mice after 60 min. In kind it is ADME, organism-based. Conditions: in vivo, 1 h. In outline:
as §1

The nature of data set [7]: Acidity constant pK3 was measured. In kind it is ADME. Conditions: read-out: pK3. In outline:
as §2

For data set [8], the system named is Mus musculus. Description: Percent injected radioactivity was determined in intestine after intravenous administration into the tail vein of male swiss albino mice, after 60 min. In kind it is ADME, organism-based. As to conditions: in vivo, 1 h. The procedure, abridged: as §1
Data set [9] is described as follows: Acidity constant pK2 was measured. In kind it is ADME. As to conditions: read-out: pK2. The procedure, abridged:
as §2

The nature of data set [10]: Acidity constant pK3' was measured. In kind it is ADME. As to conditions: read-out: pK3'. In outline:
as §2

For the molecule `O=C(O)CN(CCS)CC(=O)O`, the Radioactivity in the data set with Mus musculus [1] is on record as 5.677%; in the data set with Mus musculus [2], 1.92%; with Mus musculus [4] it was 52.11%; in the data set on Mus musculus [5], 7.553%; in the data set with Mus musculus [6] it was 3.598%; in the data set on Mus musculus [8], 4.743%. In addition, the pKa was 1.9 in data set [3], 10.6 in [7] and 7.7 in data set [9].

As to `O=C(O)C(S)C(S)C(=O)O` (stereo not drawn), the Radioactivity in the data set on Mus musculus [1] turned out to be 21.823%; in the data set with Mus musculus [2], 12.617%; with Mus musculus [4], 30.04%; with Mus musculus [5], 24.17%; in the data set with Mus musculus [6], 18.873%; with Mus musculus [8] it was 5.693%.

With `O=C(O)CN(CCS)CCN(CCS)CC(=O)O`, the Radioactivity is 5.62% in the data set with Mus musculus [1]; 4.3% in the data set with Mus musculus [2]; 39.5% with Mus musculus [4]; 3.472% with Mus musculus [5]; 3.46% in the data set with Mus musculus [6]; 16.924% in the data set with Mus musculus [8]. Also, the pKa in [3] was 1.1; in data set [10] it was 4.6; in data set [7], 11.6; in [9] it was 9.

Turning to `O=C(O)CN(CCSCc1ccccc1)CC(=O)O`, the Radioactivity in the data set with Mus musculus [1] is reported as 2.083%; in the data set on Mus musculus [2] it was 8.429%; with Mus musculus [4] it was 11.371%; in the data set on Mus musculus [5] it was 3.32%; in the data set on Mus musculus [6], 2.627%; with Mus musculus [8] it was 58.02%. Also, the pKa was 2.1 in data set [3] and 9.1 in data set [7].

For the molecule `O=C(O)CN(CCSc1ccc2ccccc2c1)CC(=O)O`, the Radioactivity is listed as 1.842% in the data set with Mus musculus [1]; 22.748% with Mus musculus [2]; 9.74% with Mus musculus [4]; 5.254% in the data set on Mus musculus [5]; 4.41% in the data set with Mus musculus [6]; 51.3% in the data set with Mus musculus [8].

Consider `Cl.O=C(O)CNCCS`, for which the Radioactivity in the data set on Mus musculus [1] came to 5.318%; with Mus musculus [2], 5.448%; in the data set on Mus musculus [4], 36.323%; in the data set with Mus musculus [5], 6.988%; in the data set with Mus musculus [6], 4.176%; with Mus musculus [8] it was 16.702%. Also, the pKa in data set [3] was determined as 2.6; in data set [7], 11.6; in data set [9], 8.5.

Turning to `O=C(O)CN(CCSSCCN(CC(=O)O)CC(=O)O)CC(=O)O`, the Radioactivity with Mus musculus [1] is listed as 4.24%; in the data set with Mus musculus [2], 3.085%; with Mus musculus [4], 50.09%; in the data set with Mus musculus [5], 7.97%; in the data set on Mus musculus [6] it was 4.64%; in the data set with Mus musculus [8], 8.9%. The pKa was 2.3 in [3] and 9.2 in data set [7].

For the molecule `CCSCCN(CC(=O)O)CC(=O)O`, the Radioactivity in the data set on Mus musculus [1] stood at 3.567%; with Mus musculus [2], 8.568%; with Mus musculus [4] it was 34.1%; with Mus musculus [5] it was 3.56%; in the data set on Mus musculus [6] it was 4.55%; with Mus musculus [8], 25.533%.

On to `CCCCSCCN(CC(=O)O)CC(=O)O`, for which the Radioactivity in the data set with Mus musculus [1] is 2.767%; in the data set on Mus musculus [2], 12.7%; with Mus musculus [4], 15.967%; in the data set with Mus musculus [5] it was 4.013%; in the data set with Mus musculus [6], 2.8%; in the data set on Mus musculus [8], 52.4%.
